Active and inactive are the calls of the source. No cut-off for these calls is given here.
Assays:
Staphylococcus aureus = experiment: Growth inhibition of methicillin-resistant Staphylococcus aureus ATCC 43300 at 32 ug/ml after 18 hrs; assay type: functional; settings: ATCC 43300, 18 h, read-out: GI
Method in brief: (§1)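 Mid-log cultures in cation-adjusted Mueller Hinton broth were added at 5×10^5 CFU/mL to wells at a final compound concentration of 32 μg/mL. Plates stood at 37 °C for 18 h. Growth was read by OD600, and % inhibition was computed against media-only and untreated-bacteria controls.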

Escherichia coli = experiment: Growth inhibition of Escherichia coli ATCC 25922 at 32 ug/ml after 18 hrs; assay type: functional; settings: ATCC 25922, 18 h, read-out: GI
Method in brief: (§2)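 Mid-log cultures were prepared as above and seeded at 5×10^5 CFU/mL with compound at a final 32 μg/mL, then held static at 37 °C for 18 h. Growth was read as OD600. Percent inhibition was calculated against media-only and bacteria-only controls on the same plate.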

Klebsiella pneumoniae = experiment: Growth inhibition of multidrug-resistant Klebsiella pneumoniae ATCC 700603 at 32 ug/ml after 18 hrs; assay type: functional; settings: ATCC 700603, 18 h, read-out: GI; method in brief: as §1
Pseudomonas aeruginosa = experiment: Growth inhibition of Pseudomonas aeruginosa ATCC 27853 at 32 ug/ml after 18 hrs; assay type: functional; settings: ATCC 27853, 18 h, read-out: GI; method in brief: as §2
Acinetobacter baumannii = experiment: Growth inhibition of Acinetobacter baumannii ATCC 19606 at 32 ug/ml after 18 hrs; assay type: functional; settings: ATCC 19606 = CIP 70.34 = JCM 6841, 18 h, read-out: GI; method in brief: as §2
Cryptococcus neoformans = experiment: Growth inhibition of Cryptococcus neoformans H99 ATCC 208821 at 32 ug/ml after 24 hrs by resazurin dye-based microspectrophotometric assay; assay type: functional; settings: var. grubii H99 ATCC 208821, 24 h, read-out: GI
Method in brief: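 Yeasts were grown 3 days on YPD agar at 30 °C, suspended from five colonies and diluted in YNB broth to a final 2.5×10^3 CFU/mL. Compound at a final 32 μg/mL; incubated 24 h at 35 °C without shaking. C. albicans was read at OD530. C. neoformans was read as OD600–570 after resazurin (0.001% final) and a further 2 h at 35 °C. Fluconazole was the standard.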

Lipid bilayer = experiment: Induction of pore formation in POPC vesicles at 20 uM after 3 hrs by carboxyfluorescein dye leakage assay; settings: in the assay text read “after 3 mins” for “after 3 hrs”
Method in brief: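 POPC or DOPC liposomes were hydrated in 10 mM HEPES, 100 mM KCl, pH 7.4, containing 50 mM carboxyfluorescein. Size was checked by dynamic light scattering, and vesicles were used at 2.2×10^10 per mL. Peptide at 20 μM was equilibrated with vesicles for 3 min, and dye leakage was measured.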

Candida albicans = experiment: Growth inhibition of Candida albicans ATCC 90028 at 32 ug/ml after 24 hrs by OD530 light-scattering microspectrophotometric method; settings: ATCC 90028, 24 h, read-out: GI
Erythrocyte = experiment: Hemolytic activity against human RBC after 1 hr by Drabkin's assay; assay type: ADME, cell-based
[1] = Hemolytic activity against human RBC at 50 uM after 1 hr by Drabkin's assay relative to control; assay type: ADME, cell-based, Erythrocyte; settings: human red blood cells (erythrocytes), read-out: Activity
[2] = Hemolytic activity against human RBC at 100 uM after 1 hr by Drabkin's assay relative to control; assay type: ADME, cell-based, Erythrocyte; settings: human red blood cells (erythrocytes), read-out: Activity
[3] = Hemolytic activity against human RBC at 25 uM after 1 hr by Drabkin's assay relative to control; assay type: ADME, cell-based, Erythrocyte; settings: human red blood cells (erythrocytes), read-out: Activity
[4] = Hemolytic activity against human RBC at 12.5 uM after 1 hr by Drabkin's assay relative to control; assay type: ADME, cell-based, Erythrocyte; settings: human red blood cells (erythrocytes), read-out: Activity
[5] = Hemolytic activity against human RBC at 6.25 uM after 1 hr by Drabkin's assay relative to control; assay type: ADME, cell-based, Erythrocyte; settings: human red blood cells (erythrocytes), read-out: Activity
[6] = Hemolytic activity against human RBC at 3.125 uM after 1 hr by Drabkin's assay relative to control; assay type: ADME, cell-based, Erythrocyte; settings: human red blood cells (erythrocytes), read-out: Activity
[7] = Hemolytic activity against human RBC at 1.56 uM after 1 hr by Drabkin's assay relative to control; assay type: ADME, cell-based, Erythrocyte; settings: human red blood cells (erythrocytes), read-out: Activity
[8] = Hemolytic activity against human RBC at 0.78 uM after 1 hr by Drabkin's assay relative to control; assay type: ADME, cell-based, Erythrocyte; settings: human red blood cells (erythrocytes), read-out: Activity
[9] = Hemolytic activity against human RBC at 0.39 uM after 1 hr by Drabkin's assay relative to control; assay type: ADME, cell-based, Erythrocyte; settings: human red blood cells (erythrocytes), read-out: Activity

| Compound | inhibition of growth at 32 µg/mL (Staphylococcus aureus) | inhibition of growth at 32 µg/mL (Escherichia coli) | inhibition of growth at 32 µg/mL (Klebsiella pneumoniae) | inhibition of growth at 32 µg/mL (Pseudomonas aeruginosa) | inhibition of growth at 32 µg/mL (Acinetobacter baumannii) | inhibition of growth at 32 µg/mL (Cryptococcus neoformans) | Activity (Lipid bilayer) | inhibition of growth at 32 µg/mL (Candida albicans) | Activity (Erythrocyte) | hemolysis at 1 h, 50 µM [1] | hemolysis at 1 h, 100 µM [2] | hemolysis at 1 h, 25 µM [3] | hemolysis at 1 h, 12.5 µM [4] | hemolysis at 1 h, 6.25 µM [5] | hemolysis at 1 h, 3.125 µM [6] | hemolysis at 1 h, 1.56 µM [7] | hemolysis at 1 h, 0.78 µM [8] | hemolysis at 1 h, 0.39 µM [9] |
| --- | --- | --- | --- | --- | --- | --- | --- | --- | --- | --- | --- | --- | --- | --- | --- | --- | --- | --- |
| O=C(OCc1ccccc1)N1CCCN1C(=O)[C@@H]1CCCN1C(=O)N1CCCN1C(=O)[C@@H]1CCCN1C(=O)N1CCCN1C(=O)[C@@H]1CCCN1C(=O)N1CCCN1C(=O)[C@@H]1CCCN1C(=O)N1CCCN1C(=O)[C@@H]1CCCN1C(=O)N1CCCN1C(=O)[C@@H]1CCCN1C(=O)N1CCCN1C(=O)[C@@H]1CCCN1C(=O)N1CCCN1C(=O)[C@@H]1CCCN1 | 28.6% | 14.8% | 14.8% | -2.53% | 38.4% | 0.967% | inactive | 4.07% | – | – | – | – | – | – | – | – | – | – |
| CC(C)(C)OC(=O)[C@@H]1CCCN1C(=O)N1CCCN1C(=O)[C@@H]1CCCN1C(=O)N1CCCN1C(=O)[C@@H]1CCCN1C(=O)N1CCCN1C(=O)[C@@H]1CCCN1C(=O)N1CCCN1 | 5.04% | 4.06% | 4.07% | 4.45% | -8.79% | -4.84% | inactive | 4.64% | Dose-dependent effect | – | – | – | – | – | – | – | – | – |
| CN1CCCN1C(=O)[C@@H]1CCCN1C(=O)N1CCCN1C(=O)[C@@H]1CCCN1C(=O)N1CCCN1C(=O)[C@@H]1CCCN1C(=O)N1CCCN1C(=O)[C@@H]1CCCN1C(=O)N1CCCN1C(=O)[C@@H]1CCCN1C(=O)N1CCCN1C(=O)[C@@H]1CCCN1C(=O)N1CCCN1C(=O)[C@@H]1CCCN1C(=O)N1CCCN1C(=O)[C@@H]1CCCN1C(=O)N1CCCN1C(=O)OCc1ccccc1 | 25.1% | 3.93% | 3.93% | -3.91% | -6.74% | -5.68% | – | 3.49% | – | – | – | – | – | – | – | – | – | – |
| Cl.O=C(OCc1ccccc1)N1CCCN1C(=O)[C@@H]1CCCN1C(=O)N1CCCN1C(=O)[C@@H]1CCCN1C(=O)N1CCCN1C(=O)[C@@H]1CCCN1C(=O)N1CCCN1C(=O)[C@@H]1CCCN1 | 23.8% | 0.27% | 0.27% | -10.1% | 34.9% | -1.33% | – | 4.48% | Dose-dependent effect | -0.013% | 0.045% | – | – | – | – | – | – | – |
| CC(C)(C)OC(=O)N1CCC[C@H]1C(=O)N1CCCN1C(=O)N1CCC[C@H]1C(=O)N1CCCN1C(=O)N1CCC[C@H]1C(=O)N1CCCN1C(=O)N1CCC[C@H]1C(=O)N1CCCN1 | 28.3% | 4.51% | 4.51% | -4.17% | 7.37% | -0.655% | – | 3.56% | Dose-dependent effect | 0.061% | 0.723% | – | – | – | – | – | – | – |
| CC(C)(C)OC(=O)[C@@H]1CCCN1C(=O)N1CCCN1C(=O)[C@@H]1CCCN1C(=O)N1CCCN1C(=O)[C@@H]1CCCN1C(=O)N1CCCN1C(=O)[C@@H]1CCCN1C(=O)N1CCCN1C(=O)[C@@H]1CCCN1C(=O)N1CCCN1C(=O)[C@@H]1CCCN1C(=O)N1CCCN1C(=O)[C@@H]1CCCN1C(=O)N1CCCN1C(=O)[C@@H]1CCCN1C(=O)N1CCCN1.Cl | – | – | – | – | – | – | – | – | Dose-dependent effect | 0% | -0.181% | -0.271% | 0.181% | 0% | -0.361% | 0% | -0.903% | -0.181% |

From ChEMBL document CHEMBL4196059, “Design, synthesis, and biological evaluation of stable β6.3-Helices: Discovery of non-hemolytic antibacterial peptides” (Eur J Med Chem, 2018)
